CR mimetic SO: reduction of superoxide in aged yeast, primary screen, HTS; S. cerevisiae aged cells, superoxide DHE fluorescence; hits give low values; superoxide response (% of plate mean), % at 10 µM; 330,000 compounds, 0.18% hits; AID 2690, 2010;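 active = superoxide response under a set limit, about three screen SD below normal, cut at about 65% in these data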;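 also: yeast aged for seven days with compound at 30 °C before DHE staining; 100% = average MFI of all compound-treated wells on the plate with controls excluded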
UCH37 inh: inhibitors of human UCH37 deubiquitinase, primary screen, biochemical, Ub-AMC cleavage, fluorescence; inhibition, % (concentration not given with the values); Ubiquitin carboxyl-terminal hydrolase isozyme L5 (Homo sapiens), Q9Y5K5; 330,000 compounds, 0.33% hits; purified proteasome/UCH37; AID 588478, 2011;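 active = mean inhibition over replicate wells above about 20%, limit read from the data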;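 also: 0% = compound-free wells with enzyme and 100% = wells lacking proteasome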
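Signal – fluorescence, ex 355 nm, em 460 nm · System – Proteasome-bound UCH37 · Input – 0.15 nM proteasome as dispensed · Timing – 30 min preincubation with enzyme, 25 min cleavage at room temperature · Read-out basis – percent inhibition of cleavage signal versus uninhibited and no-proteasome wells · Medium – Tris-HCl pH 7.4 with ATP-MgCl2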
PG9 Ab binder: binders of HIV-1 gp120 antibody PG9, primary screen, biochemical, TR-FRET; TR-FRET gp120-PG9 antibody binding; inhibition, % at 6.7 µM; 360,000 compounds, 0.43% hits; AID 624416, 2012; in the data active = inhibition above about 8.5%
NR1D1 modulator: modulators of Rev-erb alpha DNA binding, primary screen, biochemical, FITC-DNA, fluorescence polarization, uHTS | Nuclear receptor subfamily 1 group D member 1 (Homo sapiens), P20393 | Rev-erbα–FITC-DNA binding, 90 min | AID 1259318, 2017 | activity, % at 10 µM | 370,000 compounds, 0.79% hits;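 active = activity above about 14%, limit read from the data; passing the limit was not always enough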;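 also: 0% = DMSO wells with 35 nM protein and 100% = DMSO wells with 750 nM protein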
Target sequence (P20393 whole entry, looked up): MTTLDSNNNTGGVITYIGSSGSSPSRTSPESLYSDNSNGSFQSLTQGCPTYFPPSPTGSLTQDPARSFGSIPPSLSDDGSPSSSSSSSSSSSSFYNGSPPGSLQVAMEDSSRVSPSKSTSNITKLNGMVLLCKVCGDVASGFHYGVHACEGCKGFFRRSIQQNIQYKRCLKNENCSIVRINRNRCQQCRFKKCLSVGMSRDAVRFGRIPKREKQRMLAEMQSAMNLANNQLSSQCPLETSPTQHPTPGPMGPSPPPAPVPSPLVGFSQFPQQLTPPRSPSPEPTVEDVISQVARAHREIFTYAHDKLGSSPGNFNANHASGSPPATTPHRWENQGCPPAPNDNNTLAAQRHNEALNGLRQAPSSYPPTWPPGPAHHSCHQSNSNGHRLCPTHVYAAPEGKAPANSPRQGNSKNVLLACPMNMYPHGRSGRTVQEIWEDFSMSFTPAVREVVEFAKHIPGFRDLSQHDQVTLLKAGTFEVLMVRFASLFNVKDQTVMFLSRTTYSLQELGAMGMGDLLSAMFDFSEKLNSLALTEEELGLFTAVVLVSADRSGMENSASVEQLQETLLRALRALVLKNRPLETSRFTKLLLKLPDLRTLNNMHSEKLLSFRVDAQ
Rce1 inhib: yeast Rce1p protease inhibitors, primary screen, biochemical, fluorescence, cell-free homogeneous | AID 2563, 2010 | CAAX prenyl protease 2 (Saccharomyces cerevisiae (strain ATCC 204508 / S288c)), Q03530 | 290,000 compounds, 0.27% hits | calls only | yeast membranes, quenched prenylated peptide cleavage fluorescence;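 active = fall in fluorescence gain of 50% or more versus controls, with final raw signal at or below 3038400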;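 also: plate controls were neutral control wells for no effect and wells lacking membranes for full effect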
MIN6 prolif: inducers of MIN6 beta-cell proliferation, primary screen, ATP luminescence, uHTS; AID 2380, 2010; proliferation, % at 10 µM; 330,000 compounds, 0.29% hits; MIN6 cells proliferation, ATPlite luminescence, 48 h; cells starved in 0.2% serum; 100% = growth in 10% serum;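 active = compounds whose signal lies at least 3.5 SD above the mean of all wells on their plate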;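 also: 0% = DMSO-treated cells in low-serum medium and 100% = 10% serum control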
The depositor's hits bear a star; i = inactive; . = no result shown; + = active, no number. Sampled rows, rich in hits. Any-hit rate of the full collection: about 1.9%.

SMILES	CR mimetic SO	UCH37 inh	PG9 Ab binder	NR1D1 modulator	Rce1 inhib	MIN6 prolif
COc1ccccc1/C=C/C=NN1CCN(Cc2ccccc2Cl)CC1	.	2	.	.	.	.
Cc1nc(SCc2ccc(O)c([N+](=O)[O-])c2)c([N+](=O)[O-])[nH]1	94	20*	-2	7	i	2
COC(=O)c1scc(S(=O)(=O)C(C)C)c1NN=C(C#N)C(=O)c1ccc(Cl)cc1	.	8	.	.	.	.
COc1ccc(Cn2c(-c3ccco3)nc3c(c(=O)c4ccccc4n3C)c2=O)cc1	116	1	4	-22	i	1
O=C(NN=Cc1cc(Br)c(O)c(Br)c1)c1cccnc1	.	18	.	.	.	.
CCc1ccc(NC(=O)COc2ccc(F)cc2C(=O)c2cnn(-c3ccccc3)c2)cc1	103	4	-2	4	i	-1
COc1ccc(/C=N/NC(=O)c2c(C)nc3ccc(Cl)cn23)cc1OC	96	.	-1	-1	i	3
CC(C)(C)C(C(=O)Oc1ccccc1)c1ccccc1 (centres undefined)	102	24*	1	-1	.	0
Cc1ccccc1NS(=O)(=O)c1ccc(C(=O)NCC(c2ccccc2)N(C)C)cc1 (centres undefined)	123	2	-1	4	+	-2
COC(=O)c1cc2c(=O)c3ccccc3oc2nc1C	113	4	1	-3	i	.
N#CC1=C(N)SC(N)=C(C#N)C1c1cccc(O)c1	103	9	22*	1	i	0
COc1ccc(C=NN2CCN(C3c4ccccc4-c4ccccc43)CC2)cc1O	.	3	.	.	.	.
O=C(COc1ccc(Cl)cc1Cl)OCn1nnc2ccccc2c1=O	97	6	0	-1	i	2
N#C/C(=C(/O)CSc1ccccc1C(=O)O)c1nc2ccccc2s1	98	21*	-3	0	i	-2
CCc1ccc(S(=O)(=O)Nc2cc(SCC(=O)O)c(O)c3ccccc23)cc1	155	6	2	3	i	-6
CCC(=O)NCCn1ccc2ccccc21	93	4	1	-2	i	1
O=C(NN=Cc1cc([N+](=O)[O-])c(N2CCOCC2)cc1N1CCOCC1)c1cccnc1	.	23*	.	.	.	.
CCOc1cccc(-c2nn(-c3ccccc3)cc2/C=C(/C#N)C(=O)NCCCn2ccnc2)c1	110	-5	1	-8	+	-5
Cc1nc(N2CCN(C)CC2)c2c(C)c(C(=O)Nc3ccc(C)c(F)c3)sc2n1	90	7	-4	1	i	-7
c1ccc(-c2ccc(-c3cn4c(n3)CCC4)cc2)cc1	109	.	-3	2	+	-3
O=C(CCn1cnc2ccccc21)NN=Cc1ccc(O)cc1	.	4	.	.	.	.
COc1ccc(C=NOCC(=O)NC(c2ccccc2)c2ccccc2)c(OC)c1	.	0	.	.	.	.
CNC(=O)c1cc(Oc2ccc(NC(=O)Nc3ccc(Cl)c(C(F)(F)F)c3)cc2)ccn1	124	31*	0	-3	.	-7
Cc1cc[n+](-c2[nH]c(=O)sc2C=N/N=C(\[O-])c2ccccc2)cc1	.	17	.	.	.	.
CCCc1cc(=O)n2[nH]c(C)c(-c3ccccc3)c2n1	93	-4	1	4	+	-2
SMILES	CR mimetic SO	UCH37 inh	PG9 Ab binder	NR1D1 modulator	Rce1 inhib	MIN6 prolif
CCOC(=O)/C(C#N)=C1/C=CN(c2ccccc2)C=N1	113	21*	0	-2	i	-2
CCN(c1ccccc1)S(=O)(=O)c1ccc(C(=O)Nc2nnc(COC)o2)cc1	93	2	0	-5	i	-1
Cc1cc(N/N=C/c2ccc(O)c(C)c2O)nc(-c2ccccc2O)n1	83	.	-1	0	+	.
Cc1cc(C)c(NC(=O)c2cc(C(=O)O)ccc2C(=O)O)c([N+](=O)[O-])c1	106	47*	-2	-1	i	3
O=c1[nH]c2ccc(Cl)cc2c(-c2ccccc2)c1N1CCN(CCO)CC1	131	-168	2	-5	i	-6
Cc1nc(N2CCN(c3ccccn3)CC2)c2c(C)c(C(=O)Nc3ccc(Cl)cc3)sc2n1	104	-28	0	11	i	-5
Cc1ccc(-c2c(C(=O)NN=Cc3cccs3)nnn2-c2nonc2N)cc1	.	4	.	.	.	.
CC[n+]1c(/C=C/c2ccc(N(C)C)cc2)ccc2ccccc21	90	23*	-50	-8	i	.
COc1ccc(C=NNC(=O)c2ccc(Br)cc2)cc1CN1CCOCC1	.	5	.	.	.	.
Cc1cc(C)c2c(c1)-c1cc(C)nn1C(c1ccc3c(c1)OCO3)N2 (centres undefined)	106	-56	-1	7	+	-2
Cc1oc2c(CN3CCCCC3)c(O)ccc2c(=O)c1-c1ccc(Br)cc1	106	-330	0	-3	i	-4
CC(C)(C)c1csc(NN=Cc2ccc(O)cc2)n1	.	-4	.	.	.	.
CC(/C=C1\SC(=S)N(CCC(=O)Nc2cccc(C(=O)O)c2)C1=O)=C\c1ccccc1	97	22*	0	-4	i	0
CCOc1ncccc1C(=O)Nc1ccccc1N1CCOCC1	106	2	-1	5	.	-3
Cc1ccc2oc(=O)c3cnn(CC(=O)NCCc4ccsc4)c3c2c1	102	2	22*	10	i	-1
COc1ccc(C(=O)/C=C/c2ccc(OC)cc2OC)c(O)c1	90	2	1	-1	+	2
O=C(CNc1ccc2c(c1)OCO2)NN=Cc1ccccc1Cl	.	-2	.	.	.	.
COc1cccc(-c2csc(N3CCN(C(=O)NC45CC6CC(CC(C6)C4)C5)CC3)n2)c1	79	-3	3	-3	+	-6
CCN(CC)c1ccc(/C=N/NC(=S)NCc2ccc(OC)cc2)cc1	125	.	-4	6	+	-6
CC(C)c1ccc(C=c2sc3n(c2=O)C(N)=C(C#N)C(c2ccc(C(C)C)cc2)C=3C(N)=O)cc1 (centres undefined)	.	6	.	.	.	.
N#CC(=NNc1ccc(S(=O)(=O)N2CCOCC2)cc1)C(N)=S	.	22*	.	.	.	.
COc1cccc(C(=O)Nc2nnc(SCC(=O)NC3CCCC3)s2)c1	97	3	0	3	+	-5
O=c1[nH]c(/C=C\c2cccs2)nc(O)c1[N+](=O)[O-]	92	21*	-5	3	i	-3
COc1ccc(NS(=O)(=O)c2c(C)cc(C)cc2C)cc1	100	2	-1	0	+	-3
CCOc1ncccc1C(=O)N1CCN(C(=O)c2ccccc2)CC1	109	5	-2	0	i	1
COc1ccc(C(=O)Nc2cc(C(C)=O)c(C)oc2=O)cc1	93	2	-2	0	i	1
